# Measurements collected from several papers.
# Compare with care: the assays were run in different laboratories.
# DRD4: D(4) dopamine receptor (DRD4, Homo sapiens, UniProt P21917)
# HTR5A: 5-hydroxytryptamine receptor 5A (HTR5A, Homo sapiens, UniProt P47898)
# Kir1 channel protein: Kir1 channel protein (Aedes aegypti, UniProt L0EQS9)
# PIK3CD: Phosphatidylinositol 4,5-bisphosphate 3-kinase catalytic subunit delta isoform (PIK3CD, Homo sapiens, UniProt O00329)
# GRM8: Metabotropic glutamate receptor 8 (GRM8, Homo sapiens, UniProt O00222)
SMILES,target,assay,quantity,result
O=C1c2ccccc2CCN1CCCCN1CCN(c2ccccn2)CC1,DRD4,"ligand displacement, radioligand",Ki,14.5 nM
CS(=O)(=O)C1(CNCc2ccc(Cl)c3cccnc23)CC1,HTR5A,"ligand displacement, radioligand",Ki,126 nM
O=C1c2ccccc2CCN1CCCCN1CCN(c2cccc(Cl)c2Cl)CC1,HTR5A,"ligand displacement, radioligand",Ki,773 nM
CCN(CC)c1ccc(C2Nc3ccc(C(=O)c4ccccc4)cc3NC3=C2C(=O)CC(C)(C)C3)cc1 (stereo not drawn),HTR5A,"cell-free assay, radioligand",Ki,7960 nM
O=S(=O)(c1ccc(Cl)cc1)N1CCN(c2ccc(C(F)(F)F)c(NCc3ccncc3)c2)CC1,Kir1 channel protein,"ion flux, inhibitor",IC50,4000 to 9000 nM
COc1ccc(F)cc1C(=O)NCc1ccc(-c2nn([C@@H](C)C(F)(F)F)c(N)c2C(N)=O)cc1,"Tyrosine-protein kinase BTK (BTK, Homo sapiens, UniProt Q06187, C481S)","phosphorylation in cells, inhibitor",IC50,8.1 nM
CC[C@@H]1C(=O)OC[C@@H]1Cc1cncn1C,"Cytochrome P450 2E1 (CYP2E1, Homo sapiens, UniProt P05181)",binding,Kd,26500 nM
CS(=O)(=O)C1(CNCc2cccc3cccnc23)CC1,HTR5A,"ligand displacement, radioligand",Ki,41.7 nM
CCC(=O)N1CCC(C(=O)NCC(=O)N2CCN(c3nc(-c4cnc(N)nc4C(F)F)nc(N4CCOCC4)n3)CC2)CC1,PIK3CD,"binding, competition with immobilised ligand",Kd,1.6 nM
CC(=O)N[C@@H](Cc1ccccc1)C(=O)N1CCC[C@H]1C(=O)N1CCC[C@H]1C(=O)N1CCC[C@H]1C(=O)N1CCC[C@H]1C(=O)O,"Vasodilator-stimulated phosphoprotein (VASP, Homo sapiens, UniProt P50552)","binding, fluorescence",Kd,800000 nM
CC(=O)CC(=O)SCCNC(=O)CCNC(=O)[C@H](O)C(C)(C)COP(=O)(O)OP(=O)(O)OC[C@H]1O[C@@H](n2cnc3c(N)ncnc32)[C@H](O)[C@@H]1OP(=O)(O)O,"IVD (Homo sapiens, UniProt P26440)","binding, absorbance",Kd,~18000 nM
"COc1cc(F)cc2c(N3CCN4c5ccccc5OC[C@@H]4C3)c(C#N)nnc12 (single isomer, unassigned)",GRM8,"calcium signal, positive allosteric modulator",EC50,> 30000 nM
CC1=C(O)C(=O)OC1C (stereo not drawn),"OR8D1 (Homo sapiens, UniProt Q8WZ84, R293A)","cAMP, agonist, luciferase",EC50,13500 nM
CS(=O)(=O)N1CCN(c2ccc([N+](=O)[O-])c(NCc3cccnc3)c2)CC1,Kir1 channel protein,"ion flux, inhibitor",IC50,44000 nM
Cc1ncsc1-c1ccc(CNC(=O)[C@@H]2C[C@@H](O)CN2C(=O)[C@@H](NC(=O)CCCCCCCCCC(=O)N2CCN(CC[C@H](NC(=O)C3(N)CCN(c4ncnc5[nH]ccc45)CC3)c3ccc(Cl)cc3)CC2)C(C)(C)C)cc1,"RAC-beta serine/threonine-protein kinase (AKT2, Homo sapiens, UniProt P31751)","binding, competition with immobilised ligand",Kd,360 nM
CCn1c(-c2nc3cc(C(=O)N4CCC[C@@H](N)C4)cc(OC)c3n2C)cc2cccnc21,"Nuclear receptor subfamily 1 group I member 2 (NR1I2, Homo sapiens, UniProt O75469)","reporter gene, agonist, luciferase",EC50,> 50100 nM
COc1ccc(CCC2=NCCN2CCc2ccccc2)cc1,DRD4,"ligand displacement, radioligand",Ki,501 nM
Cc1cnc(-c2ccc(-c3ccc(NC(=O)Nc4c(F)cc(F)cc4F)cc3F)c3c2C(=O)NC3)[nH]1,"Mast/stem cell growth factor receptor Kit (KIT, Homo sapiens, UniProt P10721)","binding, competition with immobilised ligand",Kd,0.8 nM
N#Cc1ccc(N2CCN(S(=O)(=O)c3ccc(F)cc3)CC2)cc1NCc1ccncc1,Kir1 channel protein,"ion flux, inhibitor",IC50,361 nM
CN1CCN(c2ccc(Nc3ncc4cc(C#N)c(=O)n(C5CCCC5)c4n3)cc2)CC1,"Calcium/calmodulin-dependent protein kinase type 1 (CAMK1, Homo sapiens, UniProt Q14012)","enzyme activity, inhibitor",IC50,> 10000 nM
O=S(=O)(c1ccc(F)cc1)N1CCN(c2ccc(C(F)(F)F)c(NCc3ccncc3)c2)CC1,Kir1 channel protein,"ion flux, inhibitor",IC50,4000 to 9000 nM
CNc1nc2cc(OCCCCN3CCC(c4cccc(Cl)c4Cl)CC3)ccc2s1,HTR5A,"ligand displacement, radioligand",Ki,810 nM
C=CC(=O)N1CCC(C(=O)N(C)CC(=O)N2CCN(c3nc(-c4cnc(N)nc4C(F)F)nc(N4CCOCC4)n3)CC2)CC1,PIK3CD,"binding, competition with immobilised ligand",Kd,2.2 nM
COc1ccc(-c2nsc(NC(=O)[C@@H]3C[C@H]3C)c2C)cc1,GRM8,"calcium signal, agonist",EC50,> 25000 nM
